Assay outcomes (PubChem BioAssay)
In the library only some 2.3% were active in any assay of this set; here they are far more common.
TRPC4 potent = positive allosteric modulators of TRPC4, primary screen, cell-based, mouse TRPC4beta, HEK293 mu-opioid, Fluo-4 calcium | DAMGO EC20, Fluo-4 Ca2+ flux; active compounds read high | Short transient receptor potential channel 4 (Mus musculus), Q9QUQ5 | 310,000 compounds, 0.42% hits | B-score at 10 µM;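 active = B-score of calcium response area above 5 SD of library B-scores, with initial fluorescence ratio within 5 SD of library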
TRPC6 act = mouse TRPC6 channel activators, primary screen, cell-based, HEK293, membrane potential dye | Short transient receptor potential channel 6 (Mus musculus), Q61143 | HEK293-TRPC6 membrane potential dye fluorescence; active compounds read high | B-score at 10 µM | 310,000 compounds, 0.13% hits | AID 2550, 2010;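 active = B-score of the integrated fluorescence ratio above library mean plus 3 SD, and starting fluorescence ratio within library mean plus 5 SD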;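 note: higher score means more depolarization so channel activation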
Target sequence (Q61143 whole entry, looked up): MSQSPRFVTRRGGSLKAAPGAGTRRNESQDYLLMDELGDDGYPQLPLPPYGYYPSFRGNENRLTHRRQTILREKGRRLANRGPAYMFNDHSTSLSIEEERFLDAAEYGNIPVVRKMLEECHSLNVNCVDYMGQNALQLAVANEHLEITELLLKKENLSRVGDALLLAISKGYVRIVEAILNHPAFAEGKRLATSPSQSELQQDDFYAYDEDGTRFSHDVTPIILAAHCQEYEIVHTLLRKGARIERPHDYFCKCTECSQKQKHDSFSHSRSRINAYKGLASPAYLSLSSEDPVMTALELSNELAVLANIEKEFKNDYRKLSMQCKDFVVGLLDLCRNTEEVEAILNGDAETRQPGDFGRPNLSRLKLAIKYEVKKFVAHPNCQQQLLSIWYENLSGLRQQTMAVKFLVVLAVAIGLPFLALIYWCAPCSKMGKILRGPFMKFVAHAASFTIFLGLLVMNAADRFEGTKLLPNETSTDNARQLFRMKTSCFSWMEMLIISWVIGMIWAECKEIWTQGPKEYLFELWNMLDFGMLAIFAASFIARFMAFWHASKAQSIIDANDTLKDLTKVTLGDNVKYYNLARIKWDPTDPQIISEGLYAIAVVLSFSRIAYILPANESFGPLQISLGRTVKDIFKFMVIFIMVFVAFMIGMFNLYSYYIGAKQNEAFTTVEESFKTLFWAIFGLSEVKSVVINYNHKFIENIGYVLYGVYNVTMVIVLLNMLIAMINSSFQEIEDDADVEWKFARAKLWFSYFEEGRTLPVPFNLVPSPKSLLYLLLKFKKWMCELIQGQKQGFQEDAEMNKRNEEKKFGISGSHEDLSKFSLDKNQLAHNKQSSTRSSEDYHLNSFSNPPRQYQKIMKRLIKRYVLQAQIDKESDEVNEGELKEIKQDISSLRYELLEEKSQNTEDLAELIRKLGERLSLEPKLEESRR
TRPC4 inh = inhibitors of mouse TRPC4 channel, primary screen, Fluo4 calcium, HEK293 TRPC4beta/mu-opioid cells; DAMGO-evoked Fluo4 calcium flux; active compounds read low; B-score at 10 µM; 300,000 compounds, 0.39% hits;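 active = B-score over 3 SD under the library average, no early fluorescence shift, positive overall ratio signal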
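Material: HEK293 cells with stable TRPC4beta plus mu-opioid receptor expression / Probe or stimulus: DAMGO in two steps, submaximal then maximal / Compound: single concentration per test compound / Technique: kinetic Fluo4 fluorescence imaging of calcium influx / Read-out: per-well B score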
TRPC4 act = activators of mouse TRPC4 channel, primary screen, Fluo4 calcium, HEK293 TRPC4beta/mu-opioid cells | Short transient receptor potential channel 4 (Mus musculus), Q9QUQ5 | Fluo4 calcium fluorescence; active compounds read high | B-score at 10 µM | 310,000 compounds, 0.49% hits;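 active = B-score above 5 SD of library B-scores, and initial fluorescence ratio not above library mean plus 5 SD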;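 note: positive B-score marks a calcium rise read as TRPC4 activation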
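Incubation: 45 min room-temperature Fluo4 loading, 110 s read / System: HEK293 cells stably co-expressing mouse TRPC4beta and mu-opioid receptor / Signal: Fluo4 fluorescence, kinetic / Control set: buffer (low) and maximal DAMGO (high) / Measure: integrated baseline-normalised fluorescence ratio, converted to per-well B score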
TRPC6 inh = mouse TRPC6 channel inhibitors, primary screen, cell-based, HEK293, membrane potential dye; Short transient receptor potential channel 6 (Mus musculus), Q61143; ACh-evoked depolarization; active compounds read low; B-score at 10 µM; 310,000 compounds, 1.1% hits; AID 2553, 2010;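 active = B-score under library mean minus 3 SD, initial fluorescence not abnormally high, positive integrated signal ratio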;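 note: B-score derived from integrated fluorescence ratio over the kinetic read; more negative B-score means stronger inhibition of depolarization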
TRPC4 spec 2 = mouse TRPC4 off-target activity of TRPC6 inhibitors, second screen | shares compounds with TRPC6 inh | HEK293 TRPC4/MOR, membrane potential dye fluorescence; channel activated by saturating DAMGO dose | inhibition, % at 10 µM | 920 compounds, 42% hits;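 active = compounds whose fluorescence signal differed from control wells by over 3 SD, either direction, in both duplicate plates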
TRPC4 spec = mouse TRPC4 modulation by TRPC6 hits, confirmation, selectivity assay for TRPC6 inhibitor project, cell-based, HEK293 TRPC4/mu-opioid, membrane potential dye; shares compounds with TRPC6 inh; membrane potential fluorescence; activity change, negative = inhibition, % at 10 µM; 920 compounds, 61% hits; AID 2777, 2010;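 active = rise or fall in signal beyond 3 SD of buffer-only wells in both replicate plates, either sign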;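 note: integrated kinetic ratio of fluorescence range over baseline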
HEK293 MPD ctr 2-1 = nonspecific membrane potential effects, parental HEK293, confirmation, counter-screen for TRPC6 inhibitor project, cell-based, second counter screen. shares compounds with TRPC6 inh. parental HEK293 membrane potential dye fluorescence; maximal acetylcholine challenge after compound addition. signal change vs control, % at 10 µM. 920 compounds, 31% hits;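 active = membrane potential signal moving either way by over 3 SD of the maximum-effect control, in both duplicate plates, meaning non-specific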
HEK293 MPD ctr-1 = membrane potential modulation in parental HEK293, confirmation, counter-screen for TRPC6 inhibitor project, cell-based | shares compounds with TRPC6 inh | parental HEK293 membrane potential dye fluorescence | membrane potential signal change, % at 10 µM | 920 compounds, 60% hits | AID 2780, 2010;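 active = membrane potential signal shifting up or down by more than 3 SD of buffer-only wells, on both duplicate plates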
HEK293 MPD ctr-2 = parental HEK293 membrane potential modulation, confirmation, counter-screen for TRPC6 modulator project, cell-based; AID 488924, 2010; 2,400 compounds, 51% hits; shares compounds with TRPC6 inh; membrane potential dye fluorescence; membrane potential signal change, % at 10 µM;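 active = membrane potential signal moves up or down beyond 5 SD from buffer-only wells, on both duplicate plates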
HEK293 MPD ctr 2-2 = parental HEK293 nonspecific activity of TRPC6 modulators, second screen; membrane potential dye fluorescence; after compound, maximal acetylcholine stimulation; shares compounds with TRPC6 inh; 2,400 compounds, 14% hits; inhibition, % at 10 µM;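 active = membrane potential signal drops by more than 5 SD from the mean control signal, in both duplicate plates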
TRPC4/MOR mod = TRPC4 modulation by TRPC6 hit compounds, confirmation, selectivity assay for TRPC6 modulator project, cell-based, HEK293 TRPC4/mu-opioid, membrane potential dye, mouse; shares compounds with TRPC6 inh; membrane potential fluorescence; percent change from control (negative = decrease, positive = increase), % at 10 µM; 2,400 compounds, 69% hits;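 active = membrane potential signal moved up or down beyond 5 SD of buffer control wells, in both duplicate plates, actives on both sides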
TRPC4/MOR inh 2 = mouse TRPC4 off-target activity of TRPC6 modulators, second screen; 2,400 compounds, 55% hits; HEK293 TRPC4/mu-opioid, membrane potential dye fluorescence; stimulated with maximal-effect DAMGO; inhibition, % at 10 µM; shares compounds with TRPC6 inh;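 active = drop in membrane potential signal beyond 5 SD of the control wells in both duplicate plates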;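 note: TRPC4 counter screen for TRPC6 hits run under conditions tuned for TRPC6 not TRPC4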
TRPC6 block conf = mouse TRPC6 channel inhibitors, confirmation, HEK293 cells, membrane potential dye, duplicate; ACh-evoked depolarization; 3,300 compounds, 43% hits; shares compounds with TRPC6 inh; inhibition, % at 10 µM;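 active = fluorescence ratio falls more than 5 SD below the full-stimulation control mean, in both duplicate runs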;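 note: integrated fluorescence ratio of peak minus minimum over baseline after agonist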
TRPC6 act conf = mouse TRPC6 channel activators, confirmation, HEK293 cells, membrane potential dye, duplicate; shares compounds with TRPC6 inh; HEK293-TRPC6 membrane potential dye fluorescence, FDSS; activation, % at 10 µM; 2,800 compounds, 11% hits; AID 488961, 2010;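 active = ratio signal rise beyond 5 SD above unstimulated control wells' mean, seen in both duplicate runs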
Hits are given with their value; . = inactive; / = not tested or not shown.

SMILES	TRPC4 potent	TRPC6 act	TRPC4 inh	TRPC4 act	TRPC6 inh	HEK293 MPD ctr-2	HEK293 MPD ctr 2-2	TRPC4/MOR mod	TRPC4/MOR inh 2	TRPC6 block conf	TRPC6 act conf	others
CCN1CC(C)C(O)(c2ccccc2)CC1C (centres undefined)	.	.	.	.	-7.15	/	/	/	/	.	.	TRPC4 spec 2=.;TRPC4 spec=.;HEK293 MPD ctr 2-1=.;HEK293 MPD ctr-1=.
N=C1/C(=C\c2coc3ccccc3c2=O)C(=O)N=C2SC=CN12	.	26	.	.	-8	640%	118%	119%	77%	.	107%
COC(=O)c1ccccc1NC(=O)CN1CCCCC1	.	.	.	.	.	/	/	/	/	/	/
O=C(Cc1ccsc1)NNC(=O)c1cccc(Cl)c1	.	.	.	.	.	/	/	/	/	/	/
O=C(COc1ccc(Cl)cc1Cl)Nc1ccc(CN2CCCCC2)cc1	.	.	.	.	-5.3	194%	.	34%	54%	.	/
COc1ccc(-c2coc3cc(O)cc(O)c3c2=O)cc1	.	.	.	.	.	/	/	/	/	/	/
Cc1ccc(C(=O)c2cc([N+](=O)[O-])ccc2N2CCOCC2)c(C)c1	.	.	.	.	-5.4	.	.	.	.	.	.
CCOC(=O)c1sc(=S)n(-c2ccccc2Cl)c1SC	.	.	.	.	-7.7	/	/	/	/	.	.	TRPC4 spec 2=.;TRPC4 spec=.;HEK293 MPD ctr 2-1=.;HEK293 MPD ctr-1=.
CN(C)C(=O)C(CCN1CCC(O)(c2ccc(Cl)cc2)CC1)(c1ccccc1)c1ccccc1	.	.	.	50	-5.4	115%	.	78%	112%	61%	/
COc1ccc(NCc2nnc(SCC(=O)Nc3cccc(C)c3)o2)cc1	.	.	.	.	-6.3	.	.	.	.	.	.
COc1ccc(OC)c(CNS(=O)(=O)c2c(C)nc3scc(C)n3c2=O)c1	.	.	.	.	.	/	/	/	/	/	/
O=C(Cc1ccsc1)NNC(=O)c1ccccc1Cl	.	.	.	.	.	/	/	/	/	/	/
CCN1CCN(c2ccc([N+](=O)[O-])c(Sc3nc4ccccc4[nH]3)c2)CC1	.	.	.	.	-5.4	.	.	-12%	61%	46%	.
COc1cc(C(=O)Nc2cccc3c2CCCC3)cc(OC)c1OC	.	.	.	.	.	/	/	/	/	/	/
O=C1CSC(=Nc2ccc(Cl)cc2)N1Cc1ccco1	.	.	.	.	.	/	/	/	/	/	/
CCN(CC)CCNc1nc2c(c(=O)[nH]c(=O)n2C)n1CC(O)COc1ccc(Cl)cc1Cl (centres undefined)	.	.	.	.	-8.8	-308%	58%	-56%	35%	42%	.
Brc1cccc(-c2nc3cccnc3nc2-c2cccc(Br)c2)c1	.	.	.	.	.	/	/	/	/	/	/
CCN1CCN(c2nc3ccccc3nc2C(C#N)C(=O)OCc2ccccc2)CC1 (centres undefined)	.	.	.	.	-7.3	/	/	/	/	.	.	TRPC4 spec 2=40%;TRPC4 spec=-19%;HEK293 MPD ctr 2-1=.;HEK293 MPD ctr-1=-200%
COC(=O)C(C)Oc1cc(C)ccc1COc1ccc(-n2nc(C)n(C(F)F)c2=O)cc1 (centres undefined)	.	.	.	.	.	/	/	/	/	/	/
Cc1ccc(CNC(=O)c2cc3c(=O)n4ccccc4nc3n(CC3CCCO3)c2=N)cc1 (centres undefined)	11	.	.	.	-6.2	.	.	-36%	52%	64%	.
CC(OC(=O)CC1CCCC1)C(=O)Nc1ccc(S(N)(=O)=O)cc1 (centres undefined)	.	.	.	.	.	/	/	/	/	/	/
CN(C)CC/C=C1/c2cc(F)ccc2Sc2ccc(Cl)cc21	.	.	.	.	-5.29	.	.	9.5%	57.5%	.	.
CCOC(=O)c1c(CSc2cccs2)n(C)c2cc(Br)c(O)c(CN(C)C)c12	.	.	.	.	-6.4	.	.	.	72%	54%	.
CCCCCC(=O)Nc1cc(N(C)C)nc2ccccc12	.	.	.	.	-5.4	.	.	-10%	48%	.	.
COc1ccc(C(=O)Cn2c(Cl)nc3c2c(=O)n(C)c(=O)n3C)cc1	.	.	.	.	.	/	/	/	/	/	/
NCCOc1ccc(C23CC4CC(CC(C4)C2)C3)cc1	.	.	.	.	.	/	/	/	/	/	/
Cc1ccc(OCCCC(=O)Nc2nc3ccccc3[nH]2)cc1	.	.	.	.	-7	.	.	.	.	.	.
